Columns and labels:
MT4 [1] = test: In vitro inhibitory activity for cytopathicities induced by HIV-1III B against MT-4 cells.; assay type: functional, cell-based; conditions: Homo sapiens
How it was run: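 Exponentially growing MT-4 cells were pelleted (140g, 5 min), infected in a small volume of RPMI-1640 with 100 TCID50 HIV-1 IIIB for 1 h, washed, and plated at 2.5 × 10⁴ cells/well with serial oligonucleotide dilutions. Viability was read by MTT at day 6. IC50 was taken from dose-response curves, as the mean of duplicate or quadruplicate ± SD.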

MT4 [2] = test: Cytotoxicity was measured against MT-4 cells using MTT assay.; assay type: functional; conditions: Homo sapiens

Row | SMILES | IC50 (MT4 [1]) [µM] | CC50 (MT4 [2]) [µM]
1 | Cc1cn([C@H]2C[C@H](OP(=O)(O)OC[C@H]3O[C@@H](n4cnc5c(=O)[nH]c(N)nc54)C[C@@H]3OP(=O)(O)OC[C@H]3O[C@@H](n4cnc5c(=O)[nH]c(N)nc54)C[C@@H]3OP(=O)(O)OC[C@H]3O[C@@H](n4cnc5c(=O)[nH]c(N)nc54)C[C@@H]3OP(=O)(O)OC[C@H]3O[C@@H](n4cnc5c(N)ncnc54)C[C@@H]3OP(=O)(O)OC[C@H]3O[C@@H](n4cnc5c(=O)[nH]c(N)nc54)C[C@@H]3O)[C@@H](COCc3ccc(-c4ccccc4)cc3)O2)c(=O)[nH]c1=O | 2.8 | > 40
2 | Cc1cn([C@H]2C[C@H](OP(=O)(O)OC[C@H]3O[C@@H](n4cnc5c(=O)[nH]c(N)nc54)C[C@@H]3OP(=O)(O)OC[C@H]3O[C@@H](n4cnc5c(=O)[nH]c(N)nc54)C[C@@H]3OP(=O)(O)OC[C@H]3O[C@@H](n4cnc5c(=O)[nH]c(N)nc54)C[C@@H]3OP(=O)(O)OC[C@H]3O[C@@H](n4cnc5c(N)ncnc54)C[C@@H]3OP(=O)(O)OC[C@H]3O[C@@H](n4cnc5c(=O)[nH]c(N)nc54)C[C@@H]3O)[C@@H](COC(c3ccccc3)c3ccccc3)O2)c(=O)[nH]c1=O | 4.3 | > 40
3 | Cc1cn([C@H]2C[C@H](OP(=O)(O)OC[C@H]3O[C@@H](n4cnc5c(=O)[nH]c(N)nc54)C[C@@H]3OP(=O)(O)OC[C@H]3O[C@@H](n4cnc5c(=O)[nH]c(N)nc54)C[C@@H]3OP(=O)(O)OC[C@H]3O[C@@H](n4cnc5c(=O)[nH]c(N)nc54)C[C@@H]3OP(=O)(O)OC[C@H]3O[C@@H](n4cnc5c(=O)[nH]c(N)nc54)C[C@@H]3OP(=O)(O)OC[C@H]3O[C@@H](n4cnc5c(=O)[nH]c(N)nc54)C[C@@H]3O)[C@@H](COCc3ccc(OCc4ccccc4)c(OCc4ccccc4)c3)O2)c(=O)[nH]c1=O | 0.26 | > 40
4 | Cc1cn([C@H]2C[C@H](OP(=O)(O)OC[C@H]3O[C@@H](n4cnc5c(=O)[nH]c(N)nc54)C[C@@H]3OP(=O)(O)OC[C@H]3O[C@@H](n4cnc5c(=O)[nH]c(N)nc54)C[C@@H]3OP(=O)(O)OC[C@H]3O[C@@H](n4cnc5c(=O)[nH]c(N)nc54)C[C@@H]3OP(=O)(O)OC[C@H]3O[C@@H](n4cnc5c(N)ncnc54)C[C@@H]3OP(=O)(O)OC[C@H]3O[C@@H](n4cnc5c(=O)[nH]c(N)nc54)C[C@@H]3O)[C@@H](COC3(c4ccccc4)c4ccccc4Oc4ccccc43)O2)c(=O)[nH]c1=O | 0.95 | > 40
5 | Cc1cn([C@H]2C[C@H](OP(=O)(O)OC[C@H]3O[C@@H](n4cnc5c(=O)[nH]c(N)nc54)C[C@@H]3OP(=O)(O)OC[C@H]3O[C@@H](n4cnc5c(=O)[nH]c(N)nc54)C[C@@H]3OP(=O)(O)OC[C@H]3O[C@@H](n4cnc5c(=O)[nH]c(N)nc54)C[C@@H]3OP(=O)(O)OC[C@H]3O[C@@H](n4cnc5c(N)ncnc54)C[C@@H]3OP(=O)(O)OC[C@H]3O[C@@H](n4cnc5c(=O)[nH]c(N)nc54)C[C@@H]3O)[C@@H](COCc3ccccc3)O2)c(=O)[nH]c1=O | > 40 | > 40
6 | Cc1cn([C@H]2C[C@H](OP(=O)(O)OC[C@H]3O[C@@H](n4cc(C)c(=O)[nH]c4=O)C[C@@H]3OP(=O)(O)OC[C@H]3O[C@@H](n4cnc5c(O)nc(N)nc54)C[C@@H]3OP(=O)(O)OC[C@H]3O[C@@H](n4cnc5c(O)nc(N)nc54)C[C@@H]3OP(=O)(O)OC[C@H]3O[C@@H](n4cnc5c(O)nc(N)nc54)C[C@@H]3O)[C@@H](COCc3ccc(OCc4ccccc4)c(OCc4ccccc4)c3)O2)c(=O)[nH]c1=O | > 40 | 40
7 | Cc1cn([C@H]2C[C@H](OP(=O)(O)OC[C@H]3O[C@@H](n4cnc5c(=O)[nH]c(N)nc54)C[C@@H]3OP(=O)(O)OC[C@H]3O[C@@H](n4cnc5c(=O)[nH]c(N)nc54)C[C@@H]3OP(=O)(O)OC[C@H]3O[C@@H](n4cnc5c(=O)[nH]c(N)nc54)C[C@@H]3OP(=O)(O)OC[C@H]3O[C@@H](n4cnc5c(N)ncnc54)C[C@@H]3OP(=O)(O)OC[C@H]3O[C@@H](n4cnc5c(=O)[nH]c(N)nc54)C[C@@H]3O[Si](c3ccccc3)(c3ccccc3)C(C)(C)C)[C@@H](CO)O2)c(=O)[nH]c1=O | > 40 | 7.7
8 | Cc1cn([C@H]2C[C@H](OP(=O)(O)OC[C@H]3O[C@@H](n4cnc5c(=O)[nH]c(N)nc54)C[C@@H]3OP(=O)(O)OC[C@H]3O[C@@H](n4cnc5c(=O)[nH]c(N)nc54)C[C@@H]3OP(=O)(O)OC[C@H]3O[C@@H](n4cnc5c(=O)[nH]c(N)nc54)CC3OP(=O)(O)OC[C@H]3O[C@@H](n4cnc5c(N)ncnc54)C[C@@H]3OP(=O)(O)OC[C@H]3O[C@@H](n4cnc5c(=O)[nH]c(N)nc54)C[C@@H]3O[Si](c3ccccc3)(c3ccccc3)C(C)(C)C)[C@@H](CO[Si](c3ccccc3)(c3ccccc3)C(C)(C)C)O2)c(=O)[nH]c1=O (stereo partly specified) | 6 | > 40
9 | Cc1cn([C@H]2C[C@H](OP(=O)(O)OC[C@H]3O[C@@H](n4cnc5c(O)nc(N)nc54)C[C@@H]3O)[C@@H](COCc3ccc(OCc4ccccc4)c(OCc4ccccc4)c3)O2)c(=O)[nH]c1=O | > 100 | > 100
10 | Cc1cn([C@H]2C[C@H](OP(=O)(O)OC[C@H]3O[C@@H](n4cnc5c(O)nc(N)nc54)C[C@@H]3OP(=O)(O)OC[C@H]3O[C@@H](n4cnc5c(O)nc(N)nc54)C[C@@H]3OP(=O)(O)OC[C@H]3O[C@@H](n4cnc5c(O)nc(N)nc54)C[C@@H]3O)[C@@H](COCc3ccc(OCc4ccccc4)c(OCc4ccccc4)c3)O2)c(=O)[nH]c1=O | 4.6 | > 40
11 | Cc1cn([C@H]2C[C@H](OP(=O)(O)OC[C@H]3O[C@@H](n4cnc5c(=O)[nH]c(N)nc54)C[C@@H]3OP(=O)(O)OC[C@H]3O[C@@H](n4cnc5c(=O)[nH]c(N)nc54)C[C@@H]3OP(=O)(O)OC[C@H]3O[C@@H](n4cnc5c(=O)[nH]c(N)nc54)C[C@@H]3OP(=O)(O)OC[C@H]3O[C@@H](n4cnc5c(N)ncnc54)C[C@@H]3OP(=O)(O)OC[C@H]3O[C@@H](n4cnc5c(=O)[nH]c(N)nc54)C[C@@H]3O)[C@@H](COCc3ccc4ccccc4c3)O2)c(=O)[nH]c1=O | 2 | > 40
12 | Cc1cn([C@H]2C[C@H](OP(=O)(O)OC[C@H]3O[C@@H](n4cnc5c(=O)[nH]c(N)nc54)C[C@@H]3OP(=O)(O)OC[C@H]3O[C@@H](n4cnc5c(=O)[nH]c(N)nc54)C[C@@H]3OP(=O)(O)OC[C@H]3O[C@@H](n4cnc5c(=O)[nH]c(N)nc54)C[C@@H]3OP(=O)(O)OC[C@H]3O[C@@H](n4cnc5c(N)ncnc54)C[C@@H]3OP(=O)(O)OC[C@H]3O[C@@H](n4cnc5c(=O)[nH]c(N)nc54)C[C@@H]3O)[C@@H](COCc3ccc(OCc4ccccc4)c(OCc4ccccc4)c3)O2)c(=O)[nH]c1=O | 0.37 | > 40
13 | Cc1cn([C@H]2C[C@H](OP(=O)(O)OC[C@H]3O[C@@H](n4cnc5c(=O)[nH]c(N)nc54)C[C@@H]3OP(=O)(O)OC[C@H]3O[C@@H](n4cnc5c(=O)[nH]c(N)nc54)C[C@@H]3OP(=O)(O)OC[C@H]3O[C@@H](n4cnc5c(=O)[nH]c(N)nc54)C[C@@H]3OP(=O)(O)OC[C@H]3O[C@@H](n4cnc5c(=O)[nH]c(N)nc54)C[C@@H]3O)[C@@H](COCc3ccc(OCc4ccccc4)c(OCc4ccccc4)c3)O2)c(=O)[nH]c1=O | 0.66 | > 40
14 | Cc1cn([C@H]2C[C@H](OP(=O)(O)OC[C@H]3O[C@@H](n4cc(C)c(=O)[nH]c4=O)C[C@@H]3OP(=O)(O)OC[C@H]3O[C@@H](n4cc(C)c(=O)[nH]c4=O)C[C@@H]3OP(=O)(O)OC[C@H]3O[C@@H](n4cc(C)c(=O)[nH]c4=O)C[C@@H]3OP(=O)(O)OC[C@H]3O[C@@H](n4cc(C)c(=O)[nH]c4=O)C[C@@H]3OP(=O)(O)OC[C@H]3O[C@@H](n4cc(C)c(=O)[nH]c4=O)C[C@@H]3O)[C@@H](COCc3ccc(OCc4ccccc4)c(OCc4ccccc4)c3)O2)c(=O)[nH]c1=O | > 24 | > 24
15 | Cc1cn([C@H]2C[C@H](OP(=O)(O)OC[C@H]3O[C@@H](n4cnc5c(=O)[nH]c(N)nc54)C[C@@H]3OP(=O)(O)OC[C@H]3O[C@@H](n4cnc5c(=O)[nH]c(N)nc54)C[C@@H]3OP(=O)(O)OC[C@H]3O[C@@H](n4cnc5c(=O)[nH]c(N)nc54)C[C@@H]3OP(=O)(O)OC[C@H]3O[C@@H](n4cnc5c(N)ncnc54)C[C@@H]3OP(=O)(O)OC[C@H]3O[C@@H](n4cnc5c(=O)[nH]c(N)nc54)C[C@@H]3O)[C@@H](COCc3ccccc3-c3ccccc3)O2)c(=O)[nH]c1=O | 1.2 | > 40
16 | Cc1cn([C@H]2C[C@H](OP(=O)(O)OC[C@H]3O[C@@H](n4cnc5c(=O)[nH]c(N)nc54)C[C@@H]3OP(=O)(O)OC[C@H]3O[C@@H](n4cnc5c(=O)[nH]c(N)nc54)C[C@@H]3OP(=O)(O)OC[C@H]3O[C@@H](n4cnc5c(=O)[nH]c(N)nc54)C[C@@H]3OP(=O)(O)OC[C@H]3O[C@@H](n4cnc5c(N)ncnc54)C[C@@H]3OP(=O)(O)OC[C@H]3O[C@@H](n4cnc5c(=O)[nH]c(N)nc54)C[C@@H]3O)[C@@H](COCc3ccc(OCc4ccccc4)cc3)O2)c(=O)[nH]c1=O | 1.9 | > 40
17 | COc1ccc(C(OC[C@H]2O[C@@H](n3cc(C)c(=O)[nH]c3=O)C[C@@H]2OP(=O)(O)OC[C@H]2O[C@@H](n3cnc4c(=O)[nH]c(N)nc43)C[C@@H]2OP(=O)(O)OC[C@H]2O[C@@H](n3cnc4c(=O)[nH]c(N)nc43)C[C@@H]2OP(=O)(O)OC[C@H]2O[C@@H](n3cnc4c(=O)[nH]c(N)nc43)C[C@@H]2OP(=O)(O)OC[C@H]2O[C@@H](n3cnc4c(N)ncnc43)C[C@@H]2OP(=O)(O)OC[C@H]2O[C@@H](n3cnc4c(=O)[nH]c(N)nc43)C[C@@H]2O)(c2ccccc2)c2ccc(OC)cc2)cc1 | 1 | 38
18 | Cc1cn([C@H]2C[C@H](OP(=O)(O)OC[C@H]3O[C@@H](n4cnc5c(=O)[nH]c(N)nc54)C[C@@H]3OP(=O)(O)OC[C@H]3O[C@@H](n4cnc5c(=O)[nH]c(N)nc54)C[C@@H]3OP(=O)(O)OC[C@H]3O[C@@H](n4cnc5c(=O)[nH]c(N)nc54)C[C@@H]3OP(=O)(O)OC[C@H]3O[C@@H](n4cnc5c(N)ncnc54)C[C@@H]3OP(=O)(O)OC[C@H]3O[C@@H](n4cnc5c(=O)[nH]c(N)nc54)C[C@@H]3O)[C@@H](COC(c3ccccc3)(c3ccccc3)c3ccccc3)O2)c(=O)[nH]c1=O | 0.8 | 23

— ChEMBL document CHEMBL1131099, “Biologically active oligodeoxyribonucleotides. 5. 5'-End-substituted d(TGGGAG) possesses anti-human immunodeficiency virus type 1 activity by forming a G-quadruplex structure” (J Med Chem, 1998)
